What was measured:
Eclipta prostrata [1] = test: Post-emergence herbicidal activity against Eclipta prostrata assessed as inhibition at 75 g/hectare treated at two-leaf stage by green house assay; type: functional
Procedure, shortened: (§1)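 Greenhouse postemergence spray of diluted formulation solutions onto broadleaf weeds at the two-leaf stage. Primary screen at 150 g ai/ha, with selected compounds retested at 75 and 37.5 g ai/ha. Abutilon was tested at 150 g ai/ha only. Read-out is percent herbicidal damage relative to an untreated control.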

Eclipta prostrata [2] = test: Post-emergence herbicidal activity against Eclipta prostrata assessed as inhibition at 37.5 g/hectare treated at two-leaf stage by green house assay; type: functional; procedure, shortened: as §1
Amaranthus retroflexus [3] = test: Post-emergence herbicidal activity against Amaranthus retroflexus assessed as inhibition at 37.5 g/hectare treated at two-leaf stage by green house assay; type: functional; procedure, shortened: as §1
Amaranthus retroflexus [4] = test: Post-emergence herbicidal activity against Amaranthus retroflexus assessed as inhibition at 75 g/hectare treated at two-leaf stage by green house assay; type: functional; procedure, shortened: as §1
Brassica juncea [5] = test: Post-emergence herbicidal activity against Brassica juncea assessed as inhibition at 75 g/hectare treated at two-leaf stage by green house assay; type: functional; procedure, shortened: as §1
Brassica juncea [6] = test: Post-emergence herbicidal activity against Brassica juncea assessed as inhibition at 37.5 g/hectare treated at two-leaf stage by green house assay; type: functional; procedure, shortened: as §1
Digitaria sanguinalis [7] = test: Post-emergence herbicidal activity against Digitaria sanguinalis (hairy crabgrass) assessed as inhibition at 75 g/hectare treated at one-leaf stage by green house assay; type: functional
Procedure, shortened: (§2)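 Monocot weeds were sprayed postemergence in the greenhouse at the one-leaf stage with diluted formulation solutions. Primary dose was 150 g ai/ha, with follow-up doses of 75 and 37.5 g ai/ha for selected compounds. Activity is scored as percent herbicidal damage compared with an untreated control.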

Digitaria sanguinalis [8] = test: Post-emergence herbicidal activity against Digitaria sanguinalis (hairy crabgrass) assessed as inhibition at 37.5 g/hectare treated at one-leaf stage by green house assay; type: functional; procedure, shortened: as §2
Setaria viridis [9] = test: Post-emergence herbicidal activity against Setaria viridis (green foxtail) assessed as inhibition at 75 g/hectare treated at one-leaf stage by green house assay; type: functional; procedure, shortened: as §2
Setaria viridis [10] = test: Post-emergence herbicidal activity against Setaria viridis (green foxtail) assessed as inhibition at 37.5 g/hectare treated at one-leaf stage by green house assay; type: functional; procedure, shortened: as §2
Echinochloa crus-galli [11] = test: Post-emergence herbicidal activity against Echinochloa crus-galli (barnyard grass) assessed as inhibition at 75 g/hectare treated at one-leaf stage by green house assay; type: functional; procedure, shortened: as §2
Echinochloa crus-galli [12] = test: Post-emergence herbicidal activity against Echinochloa crus-galli (barnyard grass) assessed as inhibition at 37.5 g/hectare treated at one-leaf stage by green house assay; type: functional; procedure, shortened: as §2
Eclipta prostrata [13] = test: Post-emergence herbicidal activity against Eclipta prostrata assessed as inhibition at 150 g/hectare treated at two-leaf stage by green house assay; type: functional; procedure, shortened: as §1
Amaranthus retroflexus [14] = test: Post-emergence herbicidal activity against Amaranthus retroflexus assessed as inhibition at 150 g/hectare treated at two-leaf stage by green house assay; type: functional; procedure, shortened: as §1
Brassica juncea [15] = test: Post-emergence herbicidal activity against Brassica juncea assessed as inhibition at 150 g/hectare treated at two-leaf stage by green house assay; type: functional; procedure, shortened: as §1
Abutilon theophrasti = test: Post-emergence herbicidal activity against Abutilon theophrasti (velvetleaf) assessed as inhibition at 150 g/hectare treated at two-leaf stage by green house assay; type: functional; procedure, shortened: as §1
Digitaria sanguinalis [16] = test: Post-emergence herbicidal activity against Digitaria sanguinalis (hairy crabgrass) assessed as inhibition at 150 g/hectare treated at one-leaf stage by green house assay; type: functional; procedure, shortened: as §2
Echinochloa crus-galli [17] = test: Post-emergence herbicidal activity against Echinochloa crus-galli (barnyard grass) assessed as inhibition at 150 g/hectare treated at one-leaf stage by green house assay; type: functional; procedure, shortened: as §2
Setaria viridis [18] = test: Post-emergence herbicidal activity against Setaria viridis (green foxtail) assessed as inhibition at 150 g/hectare treated at one-leaf stage by green house assay; type: functional; procedure, shortened: as §2
Triticum aestivum = test: Toxicity in Triticum aestivum (wheat) plant assessed as inhibition at 150 g/hectare; type: organism-based; settings: in vivo
Procedure, shortened: (§3)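 For crop selectivity, conventional crop varieties were planted in 12 cm diameter plots and given a postemergence treatment at 150 g ai/ha. Injury was scored as percent inhibition, with 0–10% classed as safe to the crop.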

Brassica napus = test: Toxicity in Brassica napus (oilseed rape) assessed as inhibition at 150 g/hectare; type: functional; procedure, shortened: as §3
Gossypium hirsutum = test: Toxicity in Gossypium hirsutum (cotton) plant assessed as inhibition at 150 g/hectare; type: organism-based; settings: in vivo; procedure, shortened: as §3
Glycine max = test: Toxicity in Glycine max (soybean) plant assessed as inhibition at 150 g/hectare; type: organism-based; settings: in vivo; procedure, shortened: as §3
Zea mays = test: Toxicity in Zea mays (maize) plant assessed as inhibition at 150 g/hectare; type: organism-based; settings: in vivo; procedure, shortened: as §3
Oryza sativa = test: Toxicity in Oryza sativa (rice) plant assessed as inhibition at 150 g/hectare; type: organism-based; settings: in vivo; procedure, shortened: as §3

SMILES | inhibition at 150 g/ha (Eclipta prostrata [13]) | inhibition at 150 g/ha (Amaranthus retroflexus [14]) | inhibition at 150 g/ha (Brassica juncea [15]) | inhibition at 150 g/ha (Abutilon theophrasti) | inhibition at 150 g/ha (Digitaria sanguinalis [16]) | inhibition at 150 g/ha (Echinochloa crus-galli [17]) | inhibition at 150 g/ha (Setaria viridis [18]) | further results
COP(=O)(OC)C(C)OC(=O)COc1ccc(Cl)cc1Cl (stereo not drawn) [CLACYFOS] | 90% | 96% | 85% | 100% | 0% | 0% | 0% | inhibition at 75 g/ha (Eclipta prostrata [1]): 80%; inhibition at 37.5 g/ha (Eclipta prostrata [2]): 60%; inhibition at 37.5 g/ha (Amaranthus retroflexus [3]): 70%; inhibition at 75 g/ha (Amaranthus retroflexus [4]): 95%; inhibition at 75 g/ha (Brassica juncea [5]): 95%; inhibition at 37.5 g/ha (Brassica juncea [6]): 90%; inhibition at 75 g/ha (Digitaria sanguinalis [7]): 0%; inhibition at 37.5 g/ha (Digitaria sanguinalis [8]): 0%; inhibition at 75 g/ha (Setaria viridis [9]): 0%; inhibition at 37.5 g/ha (Setaria viridis [10]): 0%; inhibition at 75 g/ha (Echinochloa crus-galli [11]): 0%; inhibition at 37.5 g/ha (Echinochloa crus-galli [12]): 0%
Cc1cc(Cl)ccc1OCC(=O)OC(c1ccccc1)P1(=O)OCC(C)(C)CO1 (stereo not drawn) | 75% | 100% | 90% | 100% | 0% | 40% | 0% | 
CC1(C)COP(=O)(C(OC(=O)COc2ccc(Cl)cc2Cl)c2ccc(Cl)cc2Cl)OC1 (stereo not drawn) | 70% | 80% | 100% | 95% | 0% | 0% | 0% | inhibition (INH) (Triticum aestivum): 0%; inhibition at 150 g/ha (Brassica napus): 40%; inhibition (INH) (Gossypium hirsutum): 20%; inhibition (INH) (Glycine max): 30%; inhibition (INH) (Zea mays): 10%; inhibition (INH) (Oryza sativa): 10%; inhibition at 75 g/ha (Eclipta prostrata [1]): 34%; inhibition at 37.5 g/ha (Eclipta prostrata [2]): 30%; inhibition at 37.5 g/ha (Amaranthus retroflexus [3]): 20%; inhibition at 75 g/ha (Amaranthus retroflexus [4]): 20%; inhibition at 75 g/ha (Brassica juncea [5]): 55%; inhibition at 37.5 g/ha (Brassica juncea [6]): 50%; inhibition at 75 g/ha (Digitaria sanguinalis [7]): 0%; inhibition at 37.5 g/ha (Digitaria sanguinalis [8]): 0%; inhibition at 75 g/ha (Setaria viridis [9]): 0%; inhibition at 37.5 g/ha (Setaria viridis [10]): 0%; inhibition at 75 g/ha (Echinochloa crus-galli [11]): 0%; inhibition at 37.5 g/ha (Echinochloa crus-galli [12]): 0%
Cc1cc(OCC(=O)OC(c2ccccc2)P2(=O)OCC(C)(C)CO2)ccc1Cl (stereo not drawn) | 60% | 65% | 65% | 65% | 0% | 0% | 0% | 
CC1(C)COP(=O)(C(OC(=O)COc2ccc(Cl)cc2Cl)c2ccccc2)OC1 (stereo not drawn) | 80% | 90% | 100% | 98% | 0% | 0% | 0% | inhibition (INH) (Triticum aestivum): 10%; inhibition at 150 g/ha (Brassica napus): 40%; inhibition (INH) (Gossypium hirsutum): 40%; inhibition (INH) (Glycine max): 30%; inhibition (INH) (Zea mays): 0%; inhibition (INH) (Oryza sativa): 10%; inhibition at 75 g/ha (Eclipta prostrata [1]): 55%; inhibition at 37.5 g/ha (Eclipta prostrata [2]): 50%; inhibition at 37.5 g/ha (Amaranthus retroflexus [3]): 50%; inhibition at 75 g/ha (Amaranthus retroflexus [4]): 80%; inhibition at 75 g/ha (Brassica juncea [5]): 95%; inhibition at 37.5 g/ha (Brassica juncea [6]): 90%; inhibition at 75 g/ha (Digitaria sanguinalis [7]): 0%; inhibition at 37.5 g/ha (Digitaria sanguinalis [8]): 0%; inhibition at 75 g/ha (Setaria viridis [9]): 0%; inhibition at 37.5 g/ha (Setaria viridis [10]): 0%; inhibition at 75 g/ha (Echinochloa crus-galli [11]): 0%; inhibition at 37.5 g/ha (Echinochloa crus-galli [12]): 0%
CCCCC(OC(=O)COc1ccc(Cl)cc1Cl)P1(=O)OCC(C)(C)CO1 (stereo not drawn) | 75% | 85% | 100% | 90% | 0% | 0% | 0% | inhibition (INH) (Triticum aestivum): 10%; inhibition at 150 g/ha (Brassica napus): 40%; inhibition (INH) (Gossypium hirsutum): 20%; inhibition (INH) (Glycine max): 30%; inhibition (INH) (Zea mays): 0%; inhibition (INH) (Oryza sativa): 30%; inhibition at 75 g/ha (Eclipta prostrata [1]): 40%; inhibition at 37.5 g/ha (Eclipta prostrata [2]): 30%; inhibition at 37.5 g/ha (Amaranthus retroflexus [3]): 50%; inhibition at 75 g/ha (Amaranthus retroflexus [4]): 70%; inhibition at 75 g/ha (Brassica juncea [5]): 100%; inhibition at 37.5 g/ha (Brassica juncea [6]): 90%; inhibition at 75 g/ha (Digitaria sanguinalis [7]): 0%; inhibition at 37.5 g/ha (Digitaria sanguinalis [8]): 0%; inhibition at 75 g/ha (Setaria viridis [9]): 0%; inhibition at 37.5 g/ha (Setaria viridis [10]): 0%; inhibition at 75 g/ha (Echinochloa crus-galli [11]): 0%; inhibition at 37.5 g/ha (Echinochloa crus-galli [12]): 0%
CC1(C)COP(=O)(C(OC(=O)COc2ccc(Cl)cc2)c2ccccc2)OC1 (stereo not drawn) | 50% | 60% | 70% | 65% | 0% | 0% | 0% | 
COP(=O)(OC)C(C)OC(=O)COc1ccc(Cl)cc1C (stereo not drawn) | 30% | 10% | 20% | 82% | 0% | 0% | 0% | 
CC1(C)COP(=O)(C(OC(=O)COc2ccccc2Cl)c2ccccc2)OC1 (stereo not drawn) | 65% | 75% | 75% | 70% | 0% | 0% | 0% | 
Cc1cc(OCC(=O)OC(C)P2(=O)OCC(C)(C)CO2)ccc1Cl (stereo not drawn) | 60% | 60% | 70% | 70% | 0% | 0% | 0% | 
CC1(C)COP(=O)(C(OC(=O)COc2ccccc2Cl)c2ccco2)OC1 (stereo not drawn) | 70% | 85% | 90% | 70% | 0% | 0% | 0% | 
Cc1cc(Cl)ccc1OCC(=O)OC(c1ccco1)P1(=O)OCC(C)(C)CO1 (stereo not drawn) | 70% | 100% | 90% | 100% | 0% | 60% | 0% | 
CC1(C)COP(=O)(C(OC(=O)COc2ccc(Cl)cc2)c2ccco2)OC1 (stereo not drawn) | 50% | 55% | 70% | 70% | 0% | 0% | 0% | 
Cc1cc(OCC(=O)OC(c2ccco2)P2(=O)OCC(C)(C)CO2)ccc1Cl (stereo not drawn) | 55% | 60% | 65% | 70% | 0% | 0% | 0% | 
CC(OC(=O)COc1ccc(Cl)cc1)P1(=O)OCC(C)(C)CO1 (stereo not drawn) | 60% | 70% | 75% | 70% | 0% | 10% | 0% | 
CC(OC(=O)COc1ccccc1Cl)P1(=O)OCC(C)(C)CO1 (stereo not drawn) | 75% | 90% | 90% | 70% | 0% | 20% | 0% | 
CC(C)C(OC(=O)COc1ccc(Cl)cc1Cl)P1(=O)OCC(C)(C)CO1 (stereo not drawn) | 75% | 85% | 100% | 95% | 0% | 0% | 0% | inhibition (INH) (Triticum aestivum): 10%; inhibition at 150 g/ha (Brassica napus): 50%; inhibition (INH) (Gossypium hirsutum): 20%; inhibition (INH) (Glycine max): 30%; inhibition (INH) (Zea mays): 0%; inhibition (INH) (Oryza sativa): 20%; inhibition at 75 g/ha (Eclipta prostrata [1]): 35%; inhibition at 37.5 g/ha (Eclipta prostrata [2]): 30%; inhibition at 37.5 g/ha (Amaranthus retroflexus [3]): 30%; inhibition at 75 g/ha (Amaranthus retroflexus [4]): 80%; inhibition at 75 g/ha (Brassica juncea [5]): 100%; inhibition at 37.5 g/ha (Brassica juncea [6]): 90%; inhibition at 75 g/ha (Digitaria sanguinalis [7]): 0%; inhibition at 37.5 g/ha (Digitaria sanguinalis [8]): 0%; inhibition at 75 g/ha (Setaria viridis [9]): 0%; inhibition at 37.5 g/ha (Setaria viridis [10]): 0%; inhibition at 75 g/ha (Echinochloa crus-galli [11]): 0%; inhibition at 37.5 g/ha (Echinochloa crus-galli [12]): 0%
